pEC50, pIC50: −log10 of the molar value.
How the values were obtained:
Oryctolagus cuniculus [1] = species on record: Oryctolagus cuniculus; assay: In vitro inhibition of potassium-induced contractions in rabbit aorta strips.; type: functional, organism-based
Method in brief: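 Rabbit aortic strips contracted with 110 mM KCl (equimolar replacement of NaCl), then exposed to cumulative concentrations of test compound.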

Oryctolagus cuniculus [2] = species on record: Oryctolagus cuniculus; assay: In vitro contraction of rabbit aorta strips.; type: functional, organism-based
Method in brief: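 Rabbit aortic strips first contracted with 110 mM KCl to check viability and set maximal force. After washout and full relaxation, strips were equilibrated in 10 mM KCl, then given cumulative concentrations of test compound. EC50 is the concentration giving 50% of the prior 110 mM KCl maximal force.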

| Structure (SMILES) | pIC50 (Oryctolagus cuniculus [1]; Oryctolagus cuniculus, Aorta) | pEC50 (Oryctolagus cuniculus [2]; Oryctolagus cuniculus, Aorta) | pIC50 (Oryctolagus cuniculus [1]) | pEC50 (Oryctolagus cuniculus [2]) |
| --- | --- | --- | --- | --- |
| CSC1=NC(c2ccccc2SC)C2=C(O)OCC2=N1 (stereo not given) | < 4.52 | < 4.52 |  |  |
| CSC1=NC(c2cccc([N+](=O)[O-])c2SC)C2=C(O)OCC2=N1 (stereo not given) | < 4.52 | < 4.52 |  |  |
| COC(=O)C1=C(C)N=C(SC)N[C@@H]1c1ccccc1SC | 5.64 | < 4.52 |  |  |
| COC(=O)C1=C(C)N=C(SC)NC1c1cc([N+](=O)[O-])ccc1SC (stereo not given) | 4.70 | < 4.52 |  |  |
| CSC1=NC2/C(=C(/O)OCCCCCSc3c2cccc3[N+](=O)[O-])C(C)=N1 (stereo not given) | 7.44 | < 4.52 |  |  |
| CSC1=NC(c2cccc([N+](=O)[O-])c2)C2=C(O)OCC2=N1 (stereo not given) | < 4.52 | < 4.52 |  |  |
| CSC1=NC(c2cc([N+](=O)[O-])ccc2SC)C2=C(O)OCC2=N1 (stereo not given) | < 4.52 | < 4.52 |  |  |
| CSC1=NC2/C(=C(/O)OCCCCCSc3ccc([N+](=O)[O-])cc32)C(C)=N1 (stereo not given) | 4.59 | 5.54 |  |  |
| COC(=O)C1=C(C)N=C(SC)NC1c1ccccc1SC (stereo not given) | 4.69 | < 4.52 |  |  |
| COC(=O)C1=C(C)N=C(SC)NC1c1cccc([N+](=O)[O-])c1SC (stereo not given) |  | < 4.52 |  |  |
| COC(=O)C1=C(C)N=C(SC)NC1c1cccc([N+](=O)[O-])c1 (stereo not given) | 5.60 | < 4.52 |  |  |
| CO/C(O)=C1\C(C)=NC(C)=C([N+](=O)[O-])[C@H]1c1ccccc1C(F)(F)F | 4.77 | 7.34 |  |  |
| COC(=O)C1=C(C)N=C(SC)N[C@H]1c1ccccc1SC | < 4.52 | 5.45 |  |  |
| CCCCSc1ccccc1C1N=C(SC)NC2=C1C(=O)OC2 (stereo not given) | < 4.52 | 4.76 |  |  |
| CSC1=NC2/C(=C(/O)OCCCCCSc3ccccc32)C(C)=N1 (stereo in doubt; 15b) |  |  | 5.41 | 6.09 |
| CSC1=NC2/C(=C(/O)OCCCCCSc3ccccc32)C(C)=N1 (stereo in doubt; 15b-A) |  |  | 7.00 | < 4.52 |
| CSC1=NC2/C(=C(/O)OCCCCCSc3ccccc32)C(C)=N1 (stereo in doubt; 15b-B) |  |  | < 4.52 | 6.23 |
| COC(=O)C1=C(C)NC(C)=C(C(=O)OC)C1c1ccccc1[N+](=O)[O-] [NIFEDIPINE] | 7.72 | < 4.52 |  |  |
